# Residue numbers refer to the chain shown, from its start.
# Legend:
# [1] = biological target: T1, WT BcTSPO (Bacillus cereus, UniProt Q81BL7); assay: PpIX degradation activity assay; format: biochemical; conditions: WT TSPO in nanodiscs, PpIX:TSPO 1:1, light exposure
# T1 sequence (Q81BL7 1-153): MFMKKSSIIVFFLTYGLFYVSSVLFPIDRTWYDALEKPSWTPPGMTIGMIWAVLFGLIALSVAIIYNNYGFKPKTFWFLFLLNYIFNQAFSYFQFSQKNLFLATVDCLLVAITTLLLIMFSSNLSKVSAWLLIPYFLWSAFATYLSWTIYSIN
# Procedure, shortened: (§1)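 His10-tagged Bacillus cereus TSPO (C107S cysteine-free background) was expressed in E. coli BL21(DE3) pLysS, Ni-purified in β-DDM, then reconstituted into MSP1D1 nanodiscs with POPC:POPE 60:40 (TSPO/MSP/lipid/cholate 1/4/270/540). PpIX and loaded nanodiscs were mixed 1:1 molar in a 1 mm quartz cuvette. Emission at 633 nm was recorded in pulses of 60 s continuous illumination. V0 was taken as the absolute slope of a linear fit to the first three points (~120 s). Triplicate, mean ± SE.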
# [2] = biological target: T2, BcTSPO 34/102 double-cysteine variant (Bacillus cereus, UniProt Q81BL7, A34C/C107S/L102C); assay: PpIX degradation activity assay; format: biochemical; conditions: TSPO 34/102 in nanodiscs, PpIX:TSPO 1:1
# T2 sequence (Q81BL7 1-153 A34C/L102C/C107S): T1 sequence (Q81BL7 1-153) with A34C, L102C, C107S
# Procedure, shortened: as §1
# [3] = biological target: T3, BcTSPO 34/151 double-cysteine variant (Bacillus cereus, UniProt Q81BL7, A34C/C107S/S151C); assay: PpIX degradation activity assay; format: biochemical; conditions: TSPO 34/151 in nanodiscs, PpIX:TSPO 1:1
# T3 sequence (Q81BL7 1-153 A34C/C107S/S151C): T1 sequence (Q81BL7 1-153) with A34C, C107S, S151C
# Procedure, shortened: as §1
# [4] = biological target: T4, BcTSPO 23/151 double-cysteine variant (Bacillus cereus, UniProt Q81BL7, C107S/S151C/V23C); assay: PpIX degradation activity assay; format: biochemical; conditions: TSPO 23/151 in nanodiscs, PpIX:TSPO 1:1
# T4 sequence (Q81BL7 1-153 V23C/C107S/S151C): T1 sequence (Q81BL7 1-153) with V23C, C107S, S151C
# Procedure, shortened: as §1
# [5] = biological target: T5, BcTSPO W51F (Bacillus cereus, UniProt Q81BL7, C107S/W51F); assay: PpIX degradation activity assay; format: biochemical; conditions: TSPO W51F in nanodiscs, PpIX:TSPO 1:1
# T5 sequence (Q81BL7 1-153 W51F/C107S): T1 sequence (Q81BL7 1-153) with W51F, C107S
# Procedure, shortened: as §1
# [6] = biological target: T6, BcTSPO 23/35 double-cysteine variant (Bacillus cereus, UniProt Q81BL7, C107S/L35C/V23C); assay: PpIX degradation activity assay; format: biochemical; conditions: TSPO 23/35 in nanodiscs, PpIX:TSPO 1:1
# T6 sequence (Q81BL7 1-153 V23C/L35C/C107S): T1 sequence (Q81BL7 1-153) with V23C, L35C, C107S
# Procedure, shortened: as §1
# [7] = biological target: T7, BcTSPO 34/102-D33P (Bacillus cereus, UniProt Q81BL7, A34C/C107S/D33P/L102C); assay: PpIX degradation activity assay; format: biochemical; conditions: TSPO 34/102-D33P in nanodiscs, PpIX:TSPO 1:1
# T7 sequence (Q81BL7 1-153 D33P/A34C/L102C/C107S): T1 sequence (Q81BL7 1-153) with D33P, A34C, L102C, C107S
# Procedure, shortened: as §1
# [8] = biological target: T8, BcTSPO 34/102-K98E (Bacillus cereus, UniProt Q81BL7, A34C/C107S/K98E/L102C); assay: PpIX degradation activity assay; format: biochemical; conditions: TSPO 34/102-K98E in nanodiscs, PpIX:TSPO 1:1
# T8 sequence (Q81BL7 1-153 A34C/K98E/L102C/C107S): T1 sequence (Q81BL7 1-153) with A34C, K98E, L102C, C107S
# Procedure, shortened: as §1
# [9] = biological target: T9, BcTSPO 34/151-D33P (Bacillus cereus, UniProt Q81BL7, A34C/C107S/D33P/S151C); assay: PpIX degradation activity assay; format: biochemical; conditions: TSPO 34/151-D33P in nanodiscs, PpIX:TSPO 1:1
# T9 sequence (Q81BL7 1-153 D33P/A34C/C107S/S151C): T1 sequence (Q81BL7 1-153) with D33P, A34C, C107S, S151C
# Procedure, shortened: as §1
# [10] = biological target: T10, BcTSPO 34/151-K98E (Bacillus cereus, UniProt Q81BL7, A34C/C107S/K98E/S151C); assay: PpIX degradation activity assay; format: biochemical; conditions: TSPO 34/151-K98E in nanodiscs, PpIX:TSPO 1:1
# T10 sequence (Q81BL7 1-153 A34C/K98E/C107S/S151C): T1 sequence (Q81BL7 1-153) with A34C, K98E, C107S, S151C
# Procedure, shortened: as §1
# [11] = biological target: T11, BcTSPO W138F (Bacillus cereus, UniProt Q81BL7, C107S/W138F); assay: PpIX degradation activity assay; format: biochemical; conditions: TSPO W138F in nanodiscs, PpIX:TSPO 1:1
# T11 sequence (Q81BL7 1-153 C107S/W138F): T1 sequence (Q81BL7 1-153) with C107S, W138F
# Procedure, shortened: as §1
# [12] = biological target: T12, BcTSPO 34/151-W138F (Bacillus cereus, UniProt Q81BL7, A34C/C107S/S151C/W138F); assay: PpIX degradation activity assay; format: biochemical; conditions: TSPO 34/151-W138F in nanodiscs, PpIX:TSPO 1:1
# T12 sequence (Q81BL7 1-153 A34C/C107S/W138F/S151C): T1 sequence (Q81BL7 1-153) with A34C, C107S, W138F, S151C
# Procedure, shortened: as §1
# [13] = biological target: BcTSPO S22C-PEG; assay: Tryptophan fluorescence quenching binding assay; set-up: species or system Bacillus cereus; conditions: DDM-solubilized TSPO S22C conjugated with 5 kDa PEG; higher than WT
# [14] = biological target: T5, BcTSPO W51F; assay: Tryptophan fluorescence quenching binding assay; conditions: detergent-solubilized TSPO W51F; in words
# [15] = biological target: T9, BcTSPO 34/151-D33P; assay: Tryptophan fluorescence quenching binding assay; conditions: detergent-solubilized TSPO 34/151-D33P; in words
# [16] = biological target: T10, BcTSPO 34/151-K98E; assay: Tryptophan fluorescence quenching binding assay; conditions: detergent-solubilized TSPO 34/151-K98E; in words
# [17] = biological target: T7, BcTSPO 34/102-D33P; assay: Tryptophan fluorescence quenching binding assay; conditions: detergent-solubilized TSPO 34/102-D33P; in words
# [18] = biological target: T8, BcTSPO 34/102-K98E; assay: Tryptophan fluorescence quenching binding assay; conditions: detergent-solubilized TSPO 34/102-K98E; in words
# [19] = biological target: T6, BcTSPO 23/35 double-cysteine variant; assay: Tryptophan fluorescence quenching binding assay; conditions: detergent-solubilized TSPO 23/35; in words
# [20] = biological target: T11, BcTSPO W138F; assay: Tryptophan fluorescence quenching binding assay; conditions: detergent-solubilized TSPO W138F; in words
# [21] = biological target: T12, BcTSPO 34/151-W138F; assay: Tryptophan fluorescence quenching binding assay; conditions: detergent-solubilized TSPO 34/151-W138F; in words
smiles,measurement,setting,value
"C=CC1=C(C)c2cc3[nH]c(cc4nc(cc5[nH]c(cc1n2)c(C)c5CCC(=O)O)C(CCC(=O)O)=C4C)c(C)c3C=C [PpIX, protoporphyrin IX]",reaction velocity V0 of PpIX degradation,[1],approximately 17 nM/s
same,reaction velocity V0 of PpIX degradation,[2],approximately 17 nM/s
same,reaction velocity V0 of PpIX degradation,[3],approximately 17 nM/s
same,reaction velocity V0 of PpIX degradation,[4],approximately 17 nM/s
same,reaction velocity V0 of PpIX degradation,[5],approximately 5 nM/s
same,reaction velocity V0 of PpIX degradation,[6],approximately 5 nM/s
same,reaction velocity V0 of PpIX degradation,[7],approximately 5 nM/s
same,reaction velocity V0 of PpIX degradation,[8],approximately 5 nM/s
same,reaction velocity V0 of PpIX degradation,[9],approximately 5 nM/s
same,reaction velocity V0 of PpIX degradation,[10],approximately 5 nM/s
same,reaction velocity V0 of PpIX degradation,[11],below 2 nM/s
same,reaction velocity V0 of PpIX degradation,[12],below 2 nM/s
same,Kd value of S22C-PEG relative to that of WT,[13],approximately 10 fold
same,dissociation constant Kd of PpIX compared with WT,[14],much higher
same,dissociation constant Kd of PpIX compared with WT,[15],much higher
same,dissociation constant Kd of PpIX compared with WT,[16],much higher
same,dissociation constant Kd of PpIX compared with WT,[17],much higher
same,dissociation constant Kd of PpIX compared with WT,[18],much higher
same,dissociation constant Kd of PpIX compared with WT,[19],much higher
same,binding of PpIX compared with WT,[20],as strongly as WT
same,binding of PpIX compared with WT,[21],as strongly as WT

# Source: article PMC10598825 (JACS Au, 2023)
